Test results published in ChEMBL document CHEMBL2311315, “Radiosynthesis and evaluation of [¹¹C-carbonyl]-labeled carbamates as fatty acid amide hydrolase radiotracers for positron emission tomography” (J Med Chem, 2013).

Legend:
Cortex [1] = experiment: Biodistribution in URB597-pretreated Sprague-Dawley rat brain cortex at 0.3 to 0.8 nmol, iv administered 30 mins after URB597-treatment measured after 40 mins by gamma counting analysis; type: ADME, organism-based; conditions: in vivo
How it was run: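 Rats received 2 mg/kg ip (2 mL/kg saline with Tween 80) of the FAAH inhibitor, or vehicle alone, 30 min before tracer. Tracer was 30–60 MBq iv by tail vein (0.3–0.8 nmol; buffered saline, 0.5% Tween 80), n = 5. Cortex was excised at 40 min, weighed, gamma counted and decay-corrected. Reported as SUV, mean ± SD. Compared with vehicle by Student's t test.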

Hypothalamus [2] = experiment: Biodistribution in Sprague-Dawley rat brain hypothalamus at 0.3 to 0.8 nmol, iv after 40 mins by gamma counting analysis; type: ADME, organism-based; conditions: in vivo
How it was run: (§1)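 Conscious male Sprague–Dawley rats (300–350 g), n = 5 per time point, received 30–60 MBq [11C]-radiotracer (70–170 GBq/μmol; 0.3–0.8 nmol) iv by tail vein in buffered saline with 0.5% Tween 80. Decapitated at 2 or 40 min. Dissected regions were weighed and gamma counted, decay-corrected to injection. Reported as SUV (%ID/g […]), mean ± SD.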

Hypothalamus [3] = experiment: Biodistribution in Sprague-Dawley rat brain hypothalamus at 0.3 to 0.8 nmol, iv after 2 mins by gamma counting analysis; type: ADME, organism-based; conditions: in vivo; how it was run: as §1
Cortex [4] = experiment: Biodistribution in Sprague-Dawley rat brain cortex at 0.3 to 0.8 nmol, iv after 40 mins by gamma counting analysis; type: ADME, organism-based; conditions: in vivo; how it was run: as §1
Cortex [5] = experiment: Biodistribution in Sprague-Dawley rat brain cortex at 0.3 to 0.8 nmol, iv after 2 mins by gamma counting analysis; type: ADME, organism-based; conditions: in vivo; how it was run: as §1
[6] = Half life in phosphate buffer at pH 7.4 by HPLC analysis; type: physicochemical
[7] = 1-octanol-phosphate buffer partition coefficient, log D of the compound at pH 7.4; type: physicochemical; conditions: octanol/water
How it was run: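 Radiotracer partitioned between 1-octanol and 0.02 M phosphate buffer, pH 7.4. Each determination replicated six times.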

[8] = target: T1, Fatty-acid amide hydrolase 1 (Rattus norvegicus) (UniProt P97612); experiment: Inhibition of FAAH-mediated [3H]anandamide hydrolysis in rat brain homogenate assessed as [3H]ethanolamine production at 100 nM incubated for 60 mins prior to substrate addition measured after 10 mins by liquid scintillation counting analysis relative to control; type: tissue-based
T1 sequence (whole entry): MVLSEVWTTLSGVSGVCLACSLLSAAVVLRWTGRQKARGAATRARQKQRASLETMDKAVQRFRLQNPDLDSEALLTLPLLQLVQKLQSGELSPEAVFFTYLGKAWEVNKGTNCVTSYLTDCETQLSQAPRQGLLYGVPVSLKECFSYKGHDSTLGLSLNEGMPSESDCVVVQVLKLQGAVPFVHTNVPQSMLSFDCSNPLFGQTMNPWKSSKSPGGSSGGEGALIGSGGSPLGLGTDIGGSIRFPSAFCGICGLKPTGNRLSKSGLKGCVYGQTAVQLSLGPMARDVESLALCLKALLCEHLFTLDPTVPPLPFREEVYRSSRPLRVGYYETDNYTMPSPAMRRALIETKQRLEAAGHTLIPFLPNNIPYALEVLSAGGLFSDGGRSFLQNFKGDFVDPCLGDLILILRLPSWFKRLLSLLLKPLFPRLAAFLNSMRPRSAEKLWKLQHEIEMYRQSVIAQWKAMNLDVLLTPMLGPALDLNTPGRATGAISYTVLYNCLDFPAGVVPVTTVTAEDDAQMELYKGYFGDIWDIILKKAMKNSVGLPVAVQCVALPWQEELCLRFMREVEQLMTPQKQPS
How it was run: (§2)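 Rat brain homogenate (0.5 μg protein) preincubated with inhibitor 60 min, then 0.5 μM [3H]anandamide (ethanolamine-labelled) added and incubated a further 10 min at 37 °C. Reaction stopped with charcoal in 0.5 M HCl; aqueous [3H]ethanolamine counted by liquid scintillation with quench correction. Values are % inhibition ± SEM, n = 3.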

[9] = target: T1, Fatty-acid amide hydrolase 1 (Rattus norvegicus); experiment: Inhibition of FAAH-mediated [3H]anandamide hydrolysis in rat brain homogenate assessed as [3H]ethanolamine production at 10 nM incubated for 60 mins prior to substrate addition measured after 10 mins by liquid scintillation counting analysis relative to control; type: tissue-based; how it was run: as §2
[10] = target: T1, Fatty-acid amide hydrolase 1 (Rattus norvegicus); experiment: Inhibition of FAAH-mediated [3H]anandamide hydrolysis in rat brain homogenate assessed as [3H]ethanolamine production at 1 nM incubated for 60 mins prior to substrate addition measured after 10 mins by liquid scintillation counting analysis relative to control; type: tissue-based
How it was run: (§3)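 Rat brain homogenate (0.5 μg protein) preincubated with inhibitor 60 min, then 0.5 μM [3H]anandamide (ethanolamine-labelled) added and incubated a further 10 min at 37 °C. Reaction stopped with charcoal in 0.5 M HCl; aqueous [3H]ethanolamine counted by liquid scintillation with quench correction.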

[11] = target: T1, Fatty-acid amide hydrolase 1 (Rattus norvegicus); experiment: Inhibition of FAAH-mediated [3H]anandamide hydrolysis in rat brain homogenate assessed as [3H]ethanolamine production at 0.1 nM incubated for 60 mins prior to substrate addition measured after 10 mins by liquid scintillation counting analysis relative to control; type: tissue-based; how it was run: as §3
Plasma = experiment: Percentage unbound in human plasma after 10 mins by ultrafiltration method; type: ADME, cell-free
How it was run: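 Human plasma from 6 blood samples was spiked with [11C]-radiotracer, held 10 min at ambient temperature, then ultrafiltered by centrifugation. Ultrafiltrate and plasma were counted and weighed. Binding to the device was corrected using pH 7.4 phosphate buffer in place of plasma.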

[12] = target: T1, Fatty-acid amide hydrolase 1 (Rattus norvegicus); experiment: Ratio of IC50 for FAAH in rat brain homogenate in the absence of preincubation phase to IC50 for FAAH in rat brain homogenate after 45 mins preincubation phase; type: tissue-based
[13] = target: T2, Fatty-acid amide hydrolase 1 (Rattus norvegicus, UniProt P97612); experiment: Inhibition of FAAH-mediated [3H]anandamide hydrolysis in rat brain homogenate assessed as [3H]ethanolamine production incubated for 45 mins prior to substrate addition measured after 10 mins by liquid scintillation counting analysis; type: tissue-based
T2 sequence (P97612 whole entry): T1 sequence (whole entry)
How it was run: (§4)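 Rat brain homogenate (0.5 μg protein) preincubated with inhibitor at 37 °C for 45 or 90 min, eight concentrations over 0.1–30 nM or six over 1–50 nM. Then 0.5 μM [3H]anandamide added for a further 10 min at 37 °C. Charcoal/HCl stop; [3H]ethanolamine in aqueous phase counted by scintillation. pI50 ± value reported, converted to IC50.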

[14] = target: T2, Fatty-acid amide hydrolase 1; experiment: Inhibition of FAAH-mediated [3H]anandamide hydrolysis in rat brain homogenate assessed as [3H]ethanolamine production incubated for 90 mins prior to substrate addition measured after 10 mins by liquid scintillation counting analysis; type: tissue-based; how it was run: as §4
Rattus norvegicus = experiment: Biodistribution in URB597-pretreated Sprague-Dawley rat brain parenchyma at 0.3 to 0.8 nmol, iv administered 30 mins after […]-treatment measured after 60 mins by gamma counting analysis; type: ADME, organism-based; conditions: in vivo, 1 h
How it was run: (§5)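 Rats (n = 3–4) were injected iv with [11C]-radiotracer as in the biodistribution procedure. At various times, whole brain was homogenized and exhaustively extracted with aqueous acetonitrile. Extracted (unbound) and tissue-bound radioactivity were counted. Binding rate was fitted to a one-phase exponential association, Y = Ymax(1 − exp(−KX)). Blocking used ip pretreatment with the FAAH inhibitor.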

[15] = Half life in URB597-pretreated Sprague-Dawley rat brain parenchyma at 0.3 to 0.8 nmol, iv administered 30 mins after […]-treatment; type: ADME, organism-based; how it was run: as §5
Brain [16] = experiment: Drug uptake in URB597-pretreated Sprague-Dawley rat brain parenchyma at 0.3 to 0.8 nmol, iv administered 30 mins after […]-treatment measured after 40 mins by gamma counting analysis; type: ADME, organism-based; conditions: in vivo; how it was run: as §5
Brain [17] = experiment: Drug uptake in URB597-pretreated Sprague-Dawley rat brain parenchyma at 0.3 to 0.8 nmol, iv administered 30 mins after […]-treatment measured after 5 mins by gamma counting analysis; type: ADME, organism-based; conditions: in vivo; how it was run: as §5

SMILES	SUV (Cortex [1])	SUV (Hypothalamus [2])	SUV (Hypothalamus [3])	Drug uptake (Cortex [4]) [%]	SUV (Cortex [4])	SUV (Cortex [5])	t1/2 [6] [h]	logD [7]	inhibition [8] [%]	inhibition [9] [%]	inhibition [10] [%]	inhibition [11] [%]	further results
O=[11C](NC1CCC1)Oc1ccc(O)c(-c2ccccc2)c1	0.23	1.48	1.81	80	3.37	2.68	–	–	–	–	–	–	–
O=C(NC1CCCC1)Oc1ccc(O)c(-c2ccccc2)c1	–	–	–	–	–	–	138	2.8	99	80	15	-8	–
CCCCCCNC(=O)Oc1ccc(O)c(-c2ccccc2)c1	–	–	–	–	–	–	77	3.67	100	97	44	9	Fu (Plasma): 0.35%
NC(=O)c1cccc(-c2cccc(O[11C](=O)NC3CCCCC3)c2)c1	0.17	0.51	0.47	80	0.94	0.79	–	–	–	–	–	–	–
O=C(NC1CCCCC1)Oc1cccc(C2=NCCO2)c1	–	–	–	–	–	–	5.1	3.01	99	97	31	0.2	–
CN1CCC(NC(=O)Oc2ccc(O)c(-c3ccccc3)c2)CC1	–	–	–	–	–	–	25	–	12	1	-0.5	2	–
CCCCCCNC(=O)Oc1cccc(C2=NCCO2)c1	–	–	–	–	–	–	8.7	3.33	100	100	74	9	Ratio IC50 [12]: 4; IC50 [13]: 1.2 nM; IC50 [14]: 0.55 nM
O=C(NC1CCC1)Oc1ccc(O)c(-c2ccccc2)c1	–	–	–	–	–	–	89	3.42	101	70	8	-0.1	–
O=C(NC1CCCC1)Oc1cccc(C2=NCCO2)c1	–	–	–	–	–	–	4.6	2.35	99	40	4	-2	–
O=C(NC1CCCCC1)Oc1ccc(O)c(-c2ccccc2)c1	–	–	–	–	–	–	121	2.85	101	69	4	-2	Ratio IC50 [12]: 4; IC50 [13]: 9.4 nM; IC50 [14]: 4.9 nM; Fu (Plasma): 0.75%
O=[11C](NC1CCCCC1)Oc1ccc(O)c(-c2ccccc2)c1	0.36	1.14	1.61	80	2.49	2.4	–	–	–	–	–	–	Drug uptake (Rattus norvegicus): 90%; half-life [15]: 6.6 min
CN1CCC(NC(=O)Oc2cccc(C3=NCCO3)c2)CC1	–	–	–	–	–	–	0.8	–	8	3	12	6	–
CN1CCC(NC(=O)Oc2cccc(-c3ccccc3)c2)CC1	–	–	–	–	–	–	–	–	13	6	9	6	–
CCCCCCN[11C](=O)Oc1ccc(O)c(-c2ccccc2)c1	0.27	1.25	1.21	80	2.49	1.63	–	–	–	–	–	–	–
NC(=O)c1cccc(-c2cccc(OC(=O)NC3CCCCC3)c2)c1 [URB-597]	–	–	–	–	–	–	19	3.61	–	–	–	–	Fu (Plasma): 0.48%
O=[11C](NC1CCCC1)Oc1ccc(O)c(-c2ccccc2)c1	0.33	1.22	1.87	80	3.09	2.36	–	–	–	–	–	–	Drug uptake (Rattus norvegicus): 90%; half-life [15]: 5.5 min; Drug uptake (Brain [16]): Not Active; Drug uptake (Brain [17]): Not Active
